# Compound activity deposited in PubChem by Broad Institute.
# HIV Env fusion: blocks HIV Env-driven cell-cell fusion; AID 651610; HeLa-JRFL Env/CEM21 cell fusion, luciferase; 1.1% of 360,000 active; inhibition, % at 12.3 µM;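 active means mean replicate inhibition score of at least 50 and every replicate individually at or above 50; inconclusive means only one of the two criteria met; inactive means mean below 50 and not all replicates reaching 50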
# S100A4 MyoIIA: inhibitors of human S100A4 binding to myosin IIA peptide. P26447. S100A4/TAMRA-MyoIIA peptide fluorescence polarization. inhibition, % at 10.7 µM. 0.14% of 360,000 active. AID 652163;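 active means mean inhibition of at least 70% across replicates, with every replicate also reaching that level; inconclusive means mean inhibition reaches 70% but some replicates fall short; inactive means mean inhibition below 70%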
# Target sequence (P26447 whole entry, looked up): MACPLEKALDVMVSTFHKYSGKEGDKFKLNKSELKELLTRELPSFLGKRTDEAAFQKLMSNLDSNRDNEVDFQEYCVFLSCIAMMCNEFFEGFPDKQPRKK
#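 Material: S100A4 monomer (human). Medium: Calcium-containing HEPES buffer, pH 7.2. Probe or stimulus: labelled myosin peptide probe, 5 nM. Compound dosing: one concentration per compound. Timing: polarization read 5 min after assay mix addition, stable 5–60 min. Benchmarks: DMSO as neutral control, TFP as positive control.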
# E-sel inducer: E-selectin induction on HUVECs; P16581; HUVEC E-selectin immunofluorescence imaging; normalized: neutral wells 0, TNF-alpha wells 100; activation, % at 7.58 µM; 0.37% of 260,000 active; AID 686992;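 active means mean E-selectin-positive cell signal at least 10% of the positive control, reached in at least 60% of replicates, without over 20% cell loss; inconclusive means no rule given, readout overlaps actives, possibly toxicity-flagged; inactive means the rest, including those meeting only one limit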
# Target sequence (P16581 whole entry, looked up): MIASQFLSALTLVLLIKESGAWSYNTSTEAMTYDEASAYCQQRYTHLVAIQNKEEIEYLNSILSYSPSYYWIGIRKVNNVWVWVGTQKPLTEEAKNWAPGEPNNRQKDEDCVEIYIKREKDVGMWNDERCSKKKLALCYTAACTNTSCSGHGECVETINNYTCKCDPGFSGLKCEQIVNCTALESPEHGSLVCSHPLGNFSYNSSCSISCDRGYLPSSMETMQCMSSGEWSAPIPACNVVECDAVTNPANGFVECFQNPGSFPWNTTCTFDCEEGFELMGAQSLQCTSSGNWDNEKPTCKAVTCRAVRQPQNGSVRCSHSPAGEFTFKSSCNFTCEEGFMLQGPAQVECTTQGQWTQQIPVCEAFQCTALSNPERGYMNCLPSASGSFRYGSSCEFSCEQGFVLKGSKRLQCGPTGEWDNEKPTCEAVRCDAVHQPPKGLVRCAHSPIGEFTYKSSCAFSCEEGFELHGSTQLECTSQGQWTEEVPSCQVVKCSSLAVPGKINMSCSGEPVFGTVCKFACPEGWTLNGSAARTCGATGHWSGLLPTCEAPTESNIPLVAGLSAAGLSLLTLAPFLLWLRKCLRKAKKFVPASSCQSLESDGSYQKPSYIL
#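 Read-out: % PE-positive cells | Test system: HUVEC | Doses: One compound dose added by pin transfer | Buffer or medium: EGM-2 over gelatin coat | Signal: Immunofluorescence imaging | Benchmarks: TNF-alpha, DMSO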
# F508del corr: CFTR F508del correction in bronchial cells | CFBE cells, YFP halide quenching; stimulated with forskolin plus potentiator P3; % fluorescence drop versus neutral controls | activity (quench increase), % at 7.58 µM | 0.36% of 350,000 active;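 active means mean added fluorescence quench of at least 8% versus neutral control, with both replicates also reaching 8%; inconclusive means only one of the mean or replicate conditions met; inactive means mean below 8% and not both replicates reaching 8%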;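 further: cells transiently co-express mutant CFTR-F508del with the halide-sensitive YFP; corrector assay measuring rescue of mutant channel to the surface after 24 h compound exposure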
# FGF22 binding: FGF22 (human) thermal shift binding | 1.5% of 340,000 active | recombinant FGF22 thermal shift, SYPRO orange fluorescence; percent of sucrose octasulfate shift, DMSO zero | activity (Tm shift, normalised), % at 9.99 µM;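 active means mean Tm shift, scaled 0 neutral to 100 positive control, at about 1.3% or above, every replicate too, limit read from the data; inconclusive means no clear call, values can overlap the other calls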
# Numbers stand for hits; - = inactive; ? = inconclusive; . = not tested or not shown; [ ] = dose if it differs, or a comment. In the library only some 2.7% were active in any assay of this set; here they are far more common.
SMILES,HIV Env fusion,S100A4 MyoIIA,E-sel inducer,F508del corr,FGF22 binding
CCCC#Cc1ccc2c(c1)O[C@@H](CN(C)C(=O)CC1CC1)[C@H](C)CN([C@@H](C)CO)S2(=O)=O,-,-,-,-,-
COc1ccc(Cl)cc1Nc1nc(-c2sc(NC(=O)C(C)(C)C)nc2C)cs1,-,-,-,8.7,-
Cn1c(NCc2ccccc2F)nc2cc(-c3ccccc3)sc2c1=O,-,-,-,-,-
COc1cc(COCC(O)CN2CCc3ccccc3C2)cc(OC)c1OC (configuration not stated),-,-,-,-,44
Cc1ccc(NC(=O)c2ccc(Cl)c(S(=O)(=O)Nc3c(C)n(C)n(-c4ccccc4)c3=O)c2)cc1Cl,-,-,-,12,-
CS(=O)(=O)N1CCC(C(=O)NCc2ccccc2)CC1,-,-,.,-,43.7
C[C@H](CO)N1C[C@H](C)[C@H](CN(C)S(=O)(=O)c2ccc(F)cc2)Oc2ccc(NC(=O)Nc3ccc(F)cc3)cc2CC1=O,-,-,-,-,-
Cc1ccc(NC(=O)c2cc(C)nc3ccccc23)cc1,-,-,.,-,-
COCCCNC(=O)CSc1nc2c(sc(=S)n2-c2cc(Cl)ccc2OC)c(=O)[nH]1,-,-,46.5,-,3.0
CCNC(=S)NNC(=O)c1cc(-c2ccc(OC)cc2)nc2ccccc12,-,.,-,.,.
NS(=O)(=O)c1ccc(CCNC(=O)CN2CCN(c3cccc(Cl)c3)CC2)cc1,-,-,-,.,-
Cc1ccc(-c2nc3ccc([N+](=O)[O-])cc3[nH]2)cc1,-,-,-,-,1.5
C=CCc1c(Cl)nc(C)nc1NCc1ccccc1,59,-,.,-,-
O=C(CC1CC1)Nc1ccc2c(c1)[C@H]1C[C@H](CC(=O)N3CCOCC3)O[C@@H](CO)[C@H]1O2,-,.,-,-,-
COc1ccc2cc(-c3ccccc3)ncc2c1,-,-,-,-,-
COc1ccc(S(=O)(=O)N(C)C[C@@H]2Oc3ncc(C#CC4(O)CCCC4)cc3C(=O)N([C@@H](C)CO)C[C@H]2C)cc1,.,-,-,-,-
COc1ccc2[nH]cc(CCNS(=O)(=O)Cc3ccccc3)c2c1,-,-,.,-,43.2
C[C@@H]1CN([C@H](C)CO)C(=O)Cc2cc(N(C)C)ccc2O[C@H]1CN(C)C(=O)Nc1cccc2ccccc12,-,-,-,-,.
CCN1/C(=C/c2ccc3cccc(C)c3[n+]2CC)Sc2ccccc21,59,.,.,.,.
CC(C)OC(=O)c1cc(C(=O)c2cc(Br)ccc2O)coc1=N,-,-,-,-,.
CCNC(=O)[C@H]1N[C@H]2c3ccc(-c4cccc(C(=O)N(C)C)c4)c(=O)n3C[C@H]2[C@@H]1CO,.,83,-,-,-
Cc1c(C(=O)OCC(=O)N2CC(C)CC(C)C2)oc2ccccc12 (configuration not stated),-,-,-,-,46
COCCCn1c(=O)/c(=C\c2ccc(OC(F)F)c(OC)c2)s/c1=C(/C#N)C(N)=O,-,-,-,-,-
O=C(c1cc2cc([N+](=O)[O-])ccc2oc1=O)N1CCN(c2ncccn2)CC1,-,.,.,.,.
Cn1cc(C(=O)N/N=C/c2ccc3c(c2)OCO3)c2ccccc21,-,-,-,9.1,-
SMILES,HIV Env fusion,S100A4 MyoIIA,E-sel inducer,F508del corr,FGF22 binding
O=C(COc1ccc(S(=O)(=O)Nc2ccc(Cl)cc2)cc1)N1CCOCC1,-,-,-,-,-
Cc1cccc(N2CCN(C(=S)c3ccccc3)CC2)c1,-,-,.,-,44
CC(C)C#Cc1ccc2c(c1)O[C@@H](CN(C)C(=O)NC(C)C)[C@H](C)CN([C@@H](C)CO)S2(=O)=O,-,.,-,-,-
C[C@@H]1CCCCO[C@H](CN(C)C(=O)Nc2cccc3ccccc23)[C@@H](C)CN([C@H](C)CO)C(=O)c2cc(NS(=O)(=O)c3ccc(F)cc3)ccc2O1,-,-,-,-,.
COc1cccc(N(CC(=O)Nc2cccnc2)S(C)(=O)=O)c1,-,-,.,-,-
COc1cccc(CNC(=O)CCC2CCCN(C/C=C/c3ccccc3OC)C2)c1 (configuration not stated),-,-,-,-,-
CCO[C@@H]1OC(C(=O)N2CCCCCCC2)=C[C@H](C)[C@H]1CCCO,-,-,.,-,-
O=C(Nc1cccnc1)c1ccc(CN2CCc3ccccc3C2)cc1,54,.,.,.,.
C[C@H](CO)N1C[C@H](C)[C@H](CN(C)S(=O)(=O)c2ccc(F)cc2)Oc2ccc(NS(=O)(=O)c3ccc(Cl)cc3)cc2CC1=O,58.8[16.7 µM],-,-,-,-
Cc1ccc(-c2ccc([C@H]3[C@@H](CO)N4CCCCN(C(=O)Nc5cccc(F)c5)C[C@H]34)cc2)cc1,.,-,-,8.0,-
C/C=C/c1ccc2c(c1)O[C@H](CN(C)C(=O)Nc1cccc(F)c1)[C@H](C)CN([C@@H](C)CO)S2(=O)=O,.,-,-,-,-
CCC(=O)N1[C@H](C(=O)NC2CCC2)[C@@H](CO)[C@@H]2Cn3c(ccc(-c4ccc(F)cc4)c3=O)[C@@H]21,.,-,-,-,-
C[C@@H]1CCCCO[C@H](CN(C)C(=O)c2ccccc2)[C@@H](C)CN([C@@H](C)CO)C(=O)c2cc(NC(=O)Nc3ccccc3)ccc2O1,-,-,.,-,-
O=C(CNCc1ccccc1)Nc1ccccc1-c1ccccc1,-,-,.,-,44
C[C@H](CO)N1C[C@H](C)[C@@H](CN(C)C(=O)Nc2cccc3ccccc23)OCc2cnnn2CCCC1=O,.,-,-,-,-
C[C@@H](O)C#Cc1cnc2c(c1)C(=O)N([C@@H](C)CO)C[C@H](C)[C@H](CN(C)CC1CC1)O2,-,.,-,-,.
O=C(Nc1cccc(F)c1)N1CCCCN2[C@@H](CO)[C@H](c3ccc(C#CC4CC4)cc3)[C@@H]2C1,.,-,-,8.6,-
C[C@@H]1CN([C@H](C)CO)C(=O)c2cc(-c3cccc(F)c3)cnc2O[C@@H]1CN(C)Cc1cccc(F)c1,-,.,-,-,.
C[C@H]1CN([C@@H](C)CO)C(=O)c2cccc(NC(=O)c3ccncc3)c2O[C@@H]1CN(C)C(=O)Nc1cccc2ccccc12,66[16.7 µM],-,-,-,-
COC(=O)[C@]1(Cc2ccccc2)N[C@H](CN(C)S(=O)(=O)c2ccc(-c3ccccc3)cc2)[C@@H]2C(=O)N(Cc3ccccc3)C(=O)[C@@H]21,59,-,-,-,-
COC(=O)c1ccc(NC(=O)c2cccc(N3C(=O)C4C5C=CC(C6CC56)C4C3=O)c2)cc1 (configuration not stated),64,-,-,-,-
C[C@@H]1CN([C@@H](C)CO)C(=O)Cc2cc(NS(=O)(=O)c3cccs3)ccc2O[C@H]1CN(C)Cc1ccccc1,-,-,-,-,-
COc1ccc(NC(=O)N(C)C[C@@H]2Oc3cc(C#CCC(C)C)ccc3S(=O)(=O)N([C@H](C)CO)C[C@@H]2C)cc1,.,-,-,9.2,-
COc1ccc(NC(=O)Nc2ccc3c(c2)C(=O)N([C@@H](C)CO)C[C@@H](C)[C@@H](CN(C)CC2CCCCC2)OCCCC[C@@H](C)O3)cc1,-,-,-,-,-
